Data reported in ChEMBL document CHEMBL5712893, “Multiple Histone Lysine Methyltransferases Are Required for the Establishment and Maintenance of HIV-1 Latency” (2017).
Activity calls are given as the source filed them. The calls are words filed in the database; no cut-off is given here.

What was measured:
[1] = test system: Human immunodeficiency virus 1; assay: Reactivation of quiescent HIV-1 infected in human Th17 cells stimulated by IL-15 treated at 100 nM for 72 hrs followed by viral infection replenishment of drug medium every 72 hrs for 26 days by FACS analysis relative to control; format: functional
In short: (§1)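 Th17 cells exposed to inhibitor (100 nM) for 72 h, then infected with HIV-1. Infected cells kept under low-cytokine conditions to enter quiescence, with drug replenished every 72 h. On day 26, cells washed free of drug and induced with CD3/CD28 beads, IL-15 (50 ng/ml) or ConA (5 µg/ml). Nef and pSer175-CDK9 read by FACS; DMSO-pretreated control.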

[2] = test system: Human immunodeficiency virus 1; assay: Reactivation of HIV-1 latent proviruses in Th17 resting memory T cells by measuring pSer175 CDK9 level treated at 10 nM for 96 hrs by FACS analysis (reference value: 1.59%); format: functional
[3] = test system: Human immunodeficiency virus 1; assay: Reactivation of HIV-1 latent proviruses in Th17 resting memory T cells by measuring pSer175 CDK9 level treated at 100 nM for 96 hrs by FACS analysis (reference value: 1.59%); format: functional
In short: (§2)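 Naive CD4+ T cells from healthy-donor PBMCs were activated with CD3/CD28 beads, polarized to Th17, and infected with VSV-G-pseudotyped Nef+ HIV-1 expressing CD8a-d2EGFP. Infected cells were CD8a-selected and made quiescent for 2 weeks in IL-2 (15 IU/ml) plus IL-23 ([…]). Cells were then exposed to compound for 96 h. Nef and pSer175-CDK9 were read by FACS, and viability by propidium iodide.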

[4] = test system: Human immunodeficiency virus 1; assay: Reactivation of HIV-1 latent proviruses in Th17 resting memory T cells after PRC2 KD infected with vesicular stomatitis virus G-pseudotyped HIV-1 at 10 nM by FACS analysis; format: functional; in short: as §2
[5] = test system: Human immunodeficiency virus 1; assay: Reactivation of latent proviruses in human Th17 cells infected with HIV-1 assessed as Nef and pSer175-CDK9 levels at 100 nM after 72 hrs by FACS analysis; format: functional; in short: as §1
[6] = test system: Human immunodeficiency virus 1; assay: Reactivation of HIV-1 latent proviruses in Th17 resting memory T cells by measuring pSer175 CDK9 level treated at 1 uM for 96 hrs by FACS analysis (reference value: 1.59%); format: functional; in short: as §2
[7] = test system: Human immunodeficiency virus 1; assay: Reactivation of HIV-1 latent proviruses in Th17 resting memory T cells by measuring pSer175 CDK9 level treated at 1 uM for 96 hrs by FACS analysis (reference value: 0.76%); format: functional; in short: as §2
[8] = test system: Human immunodeficiency virus 1; assay: Reactivation of HIV-1 latent proviruses in Th17 resting memory T cells by measuring pSer175 CDK9 level treated at 100 nM for 96 hrs by FACS analysis (reference value: 0.76%); format: functional; in short: as §2
[9] = test system: Human immunodeficiency virus 1; assay: Reactivation of HIV-1 latent proviruses in Th17 resting memory T cells by measuring pSer175 CDK9 level treated at 10 nM for 96 hrs by FACS analysis (reference value: 0.76%); format: functional
[10] = test system: Human immunodeficiency virus 1; assay: Reactivation of HIV-1 latent proviruses in Th17 resting memory T cells by measuring pSer175 CDK9 level treated at 1 uM for 96 hrs by FACS analysis (reference value: 1.07%); format: functional; in short: as §2
[11] = test system: Human immunodeficiency virus 1; assay: Reactivation of HIV-1 latent proviruses in Th17 resting memory T cells after PRC2 KD infected with vesicular stomatitis virus G-pseudotyped HIV-1 at 100 nM by FACS analysis relative to control; format: functional
In short: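 Th17 cells were pretreated with 100 nM compound for 72 h, then infected with VSV-G-pseudotyped HIV-1 and cultured under low-cytokine conditions to force quiescence, with drug replenished every 72 h. On day 26 the drug was washed out and cells were induced with CD3/CD28 beads, IL-15 (50 ng/ml) or ConA (5 µg/ml). Nef and pSer175-CDK9 were read by FACS against DMSO-pretreated cells.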

[12] = test system: Human immunodeficiency virus 1; assay: Reactivation of HIV-1 latent proviruses in Th17 resting memory T cells by measuring pSer175 CDK9 level treated at 100 nM for 96 hrs by FACS analysis (reference value: 1.07%); format: functional
[13] = test system: Human immunodeficiency virus 1; assay: Reactivation of HIV-1 latent proviruses in Th17 resting memory T cells by measuring pSer175 CDK9 level treated at 10 nM for 96 hrs by FACS analysis (reference value: 1.07%); format: functional
[14] = test system: Human immunodeficiency virus 1; assay: Antiviral activity against HIV-1 in human Jurkat T cells assessed as reduction GFP positive cells at 1 uM for 18 hrs; format: functional, organism-based
In short: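 Jurkat E6 cells pretreated overnight with inhibitor (5 µM; DZNep 5 or 10 µM; phenelzine 250 µM), washed twice with PBS, then spinoculated with VSV-G-pseudotyped HIV-1 (d2EGFP-Nef). Three days later, silent proviruses induced with 1 µM SAHA for 18 h. d2EGFP measured by FACS. Relative silencing is the % silent virus (SAHA-stimulated minus untreated GFP+), divided by scrambled/untreated control. Two independent experiments, SEM.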

[15] = test system: Human immunodeficiency virus 1; assay: Reactivation of HIV-1 infected in human Jurkat cells at 1 uM measured after 7 days by FACS analysis relative to control; format: functional; details: time 7 day
In short: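 E4 Jurkat cells carrying latent d2EGFP HIV-1, infected with shRNA or CRISPR-Cas9 lentivirus. Seven days post-infection, stimulated overnight with SAHA (1 µM), anti-CD3 (0.125 µg/ml) plus anti-CD28 (1 µg/ml), or TNF-α (1 ng/ml). d2EGFP-positive cells quantified by FACS. Three separate experiments, SEM.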

Row | SMILES | Activity [1] [%] | Activity [2] [%] | Activity [3] [%] | Activity [4] [%] | Activity [5] [%] | Activity [6] [%] | Activity [7] [%] | Activity [8] [%] | Activity [9] [%] | Activity [10] [%] | Activity [11] [%] | Activity [12] [%] | Activity [13] [%] | Activity [14] | Activity [15] [%]
1 | COc1cc2c(NC3CCN(C(C)C)CC3)nc(C3CCCCC3)nc2cc1OCCCN1CCCC1 | 22 | 22.84 | 32.18 | 35 | ~4 | 34.92 | – | – | – | – | – | – | – | – | –
2 | CCN(c1cc(-c2ccc(CN3CCOCC3)cc2)cc(C(=O)NCc2c(C)cc(C)[nH]c2=O)c1C)C1CCOCC1 [TAZEMETOSTAT] | 40 | – | – | 20 | ~10 | – | 27.81 | 29.17 | 16.28 | – | – | – | – | – | –
3 | CCCc1cc(C)[nH]c(=O)c1CNC(=O)c1cc(-c2ccnc(N3CCN(C)CC3)c2)cc2c1cnn2C(C)C | 27 | – | – | 20 | ~8 | – | – | – | – | 29.11 | 24.15 | 24.13 | 22.31 | – | –
4 | O=C(CCCCCCC(=O)Nc1ccccc1)NO [VORINOSTAT] | – | – | – | – | – | – | – | – | – | – | – | – | – | Active | ~30
